Runt-SMMHC FRET – inhibitors of RUNX1 Runt–CBFb-SMMHC binding, primary screen, biochemical, FRET, Cerulean-Runt, Venus-CBFb-SMMHC, uHTS | Runt-related transcription factor 1 (Homo sapiens) + Core-binding factor subunit beta … | Cerulean-Runt/Venus-CBFb-SMMHC FRET ratio 530/480, 1 h | inhibition, % at 20 µM | 220,000 compounds, 0.74% hits | AID 1434, 2008;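 active means mean inhibition across duplicate retests at 20 µM reaching about 50%, limit read from the data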;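 further: 0% = DMSO wells and 100% = wells with excess untagged CBFb-SMMHC; inhibitors lower the FRET ratio by blocking Runt binding to CBFb-SMMHC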
proKLK7 act – proKLK7 zymogen activators, primary screen, biochemical, fluorescence intensity. activation, % at 7 µM. purified proKLK7, EDANS-DABCYL substrate fluorescence; 100% is mature enzyme control, 0% vehicle. AID 652039, 2013. 370,000 compounds, 0.9% hits. Kallikrein-7 (Homo sapiens), P49862;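 active means activation above the mean of all tested compounds plus 3 SD, computed per campaign excluding outliers beyond control limits, cut at about 13% in these data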
Target sequence (P49862 whole entry, looked up): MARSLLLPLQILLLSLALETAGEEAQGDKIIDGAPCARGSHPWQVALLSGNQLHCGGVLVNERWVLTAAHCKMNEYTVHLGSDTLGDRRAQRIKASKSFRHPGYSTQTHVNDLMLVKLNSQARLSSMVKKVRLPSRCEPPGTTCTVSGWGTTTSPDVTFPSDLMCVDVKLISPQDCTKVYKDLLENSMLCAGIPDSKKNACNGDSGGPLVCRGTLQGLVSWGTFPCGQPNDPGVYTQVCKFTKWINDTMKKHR
MEX-5 binding – MEX-5 zinc finger RNA-binding disruptors – biochemical, C. elegans, fluorescence polarization, MLPCN library, primary screen; MEX-5/FITC-TCR2 RNA binding; active compounds read low; AID 1832, 2009; Zinc finger protein mex-5 (Caenorhabditis elegans), Q9XUB2; 300,000 compounds, 0.38% hits; activity score (negative = inhibition of binding), % at 10 µM;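 active means inhibition past about -25% in most replicates, and total fluorescence under double the plate's negative control median, limit read from the data; inconclusive means replicates evenly split on the limit, or fluorescence at least double controls; inactive means too little inhibition in most replicates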;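 further: 0% = DMSO and -100% = 5 µM competing unlabeled TCR2 RNA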
RanGTP-Imp inh – inhibitors of RanGTP-importin-beta interaction, primary screen, biochemical, FRET, CFP-Ran, YFP-importin-beta, homogeneous | Ran GTPase (GTP-bound) - importin-beta complex | cell-free CFP-Ran/YFP-importin-beta FRET ratio | inhibition, % (concentration not given with the values) | 300,000 compounds, 1.1% hits;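 active means more than half of the replicate wells show a fall in the fluorescence ratio signal beyond about 16%, limit read from the data, passing the limit was not always enough; inconclusive means exactly half of the replicate wells pass the set limit; inactive means fewer than half of replicates pass the limit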;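 further: 0% = DMSO wells and 100% = Ran loaded with GDP instead of GTP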
Runt-CBFb FRET – inhibitors of RUNX1 Runt–CBFb binding, primary screen, biochemical, FRET, Cerulean-Runt, Venus-CBFb, uHTS; inhibition, % at 20 µM; 220,000 compounds, 0.46% hits; Cerulean-Runt/Venus-CBFb FRET ratio 530/480, 1 h;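 active means inhibition over about 50% at 20 µM in the single-dose screen, limit read from the data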;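 further: 0% = DMSO wells and 100% = excess unlabeled CBFb competitor control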
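test system = Cerulean-Runt domain fusion protein, energy donor | probe or stimulus = Venus-CBFb binding partner, 100 nM | incubation = two 1 h room-temperature incubations shielded from light | detection = fluorescence energy transfer, 422 nm excitation, 530/480 nm emission | measure = loss of energy transfer signal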
RUNX1 CBFb TR – inhibitors of RUNX1 Runt–CBFb binding, biochemical, TR-FRET; shares compounds with Runt-CBFb FRET; TR-FRET RUNX1 Runt domain-CBFb binding; inhibition, % at 20 µM; 480 compounds, 20% hits; in the data active means inhibition above about 40%
Starred values were filed as active, the others as inactive; u = inconclusive; x = no result shown. An excerpt weighted towards active compounds, which were near 2.1% of everything screened.

SMILES | Runt-SMMHC FRET | proKLK7 act | MEX-5 binding | RanGTP-Imp inh | Runt-CBFb FRET | RUNX1 CBFb TR
Cc1cc(=O)oc(C)c1C(=O)Nc1ccc2ncccc2c1 | 59* | -1 | -19 | -1 | -22 | x
COc1ccc(/C=C2\OC(=S)N(C)C2=O)cc1 | -2 | -2 | 1 | 3 | -3 | x
COc1ccc(C2CC(=O)N3CN(c4ccc(C)c(Cl)c4)CSC3=C2C#N)cc1OC (configuration not stated) | 100* | 0 | 2 | -1 | 59* | -24
CC1(O)C(=O)C=C2C=C(c3ccc(C#N)cc3)OC=C2C1=O (configuration not stated) | x | x | 1 | u | x | x
O=C(NC1=C(Nc2ccc(Cl)cc2)C(=O)c2ccccc2C1=O)c1ccccc1 | -4 | 0 | -1 | u | -3 | x
O=C(COc1ccccc1)NNc1c2ccccc2nc2ccccc12 | 81* | 2 | -1 | 5 | 58* | -1
CN(C(=O)c1ccc(C#N)cc1)c1nnc(-c2ccccn2)s1 | 1 | 3 | 0 | -2 | 2 | x
CCn1c(C)c(C(C)=O)c(N2CCN(c3ccccn3)CC2)nc1=S | 100* | 0 | -4 | 45* | 52* | -4
COCCCNC(=S)NCCCNc1nc2cc3c(cc2cc1C#N)OCO3 | 140* | 11 | 1 | 53* | 78* | 27
Cc1ccc(/C=c2\sc3nc(-c4ccco4)nn3c2=O)o1 | 29 | x | -9 | 12 | 53* | 88*
COc1ccc(C)cc1S(=O)(=O)NNc1nc(C)cc(C)n1 | x | -1 | x | x | x | x
Cc1cccnc1Nc1nc(-c2ccc(O)c(O)c2)cs1 | 52* | -1 | 0 | 1 | 65* | -22
CCOC(=O)N1CCN(C(=O)C[C@H]2C[C@@]3(C(=O)OC)C(=C[C@H](C4CCCC4)O[C@@H]3C)N(CCC3=CCCCC3)C2=O)CC1 | x | 0 | x | x | x | x
COCCNC(=O)/C(C#N)=C\c1ccc(CNS(=O)(=O)c2ccccc2)o1 | x | -1 | -1 | 3 | x | x
CC(=O)N1c2ccccc2[C@@H](C)[C@@H]1C | x | 0 | x | x | x | x
COc1ccc(C2c3ccc(O)cc3Oc3ncn4nc(-c5ccccn5)nc4c32)cc1 (configuration not stated) | x | 1 | 3 | u | 53* | -4
O=C(CCC(=O)N1CCN(C2c3ccccc3-c3ccccc32)CC1)Nc1nnc(C(F)(F)F)s1 | x | 0 | x | x | x | x
Cc1cccc(/C(N)=N/OC(=O)N2CCOCC2)c1 | 0 | 0 | 2 | 0 | 0 | x
CCOC(=O)c1sc(Nc2nc3c(OC)cccc3s2)nc1C | 82* | -8 | -1 | 2 | 84* | 5
COCCCNC(=O)/C(C#N)=C/c1c(N2CCN(c3cccc(Cl)c3)CC2)nc2c(C)cccn2c1=O | x | 10 | 1 | 6 | x | x
CCOC(=O)c1c(/N=C/N(C)C)sc(/C=N/Nc2ccccc2)c1-c1ccc(Cl)cc1 | 119* | -1 | -3 | -39 | 58* | -12
COCCN1C=C(C(=O)OC)C(c2ccc(OC)c(OC)c2)C(C(=O)OC)=C1 | 39 | 3 | 0 | 6 | 12 | x
CCCCc1c(C)c(C#N)c2nc3ccccc3n2c1Cl | -38 | x | 0 | 6 | -18 | x
CCCOC(=O)C1=C(C)NC2=C(C(=O)CC(C)(C)C2)C1c1cccnc1 (configuration not stated) | 127* | 11 | -3 | u | 63* | -15
CCC(=O)c1ccc(OCC(=O)NNC(=O)c2cc(C)oc2C)cc1 | x | 0 | x | x | x | x
SMILES | Runt-SMMHC FRET | proKLK7 act | MEX-5 binding | RanGTP-Imp inh | Runt-CBFb FRET | RUNX1 CBFb TR
Cc1ccc(S(=O)(=O)Nc2c(C)n(C)n(-c3ccccc3)c2=O)cc1C(=O)NCc1ccccc1 | x | 1 | x | x | x | x
CC(=O)c1ccc(N(CC(=O)NC2CCS(=O)(=O)C2)S(=O)(=O)c2ccc(C)cc2)cc1 (configuration not stated) | x | 1 | x | x | x | x
CCOC(=O)C1=C(CNCCc2ccc(Cl)cc2)NC(=O)NC1c1ccc2c(c1)OCO2 (configuration not stated) | 1 | -1 | 2 | -5 | 65* | 7
CC(c1ccccc1C(O)c1ccccc1)N(C)C (configuration not stated) | 0 | 0 | -2 | 3 | 57* | -14
O=C(O)CN1C(=O)/C(=C/c2ccc(SCc3ccccc3)o2)SC1=S | 32 | 0 | x | x | 70* | 4
O=C(CSc1ncnc2ccccc12)NCc1ccco1 | 4 | 0 | -1 | -1 | -1 | x
N#C/C(=C\c1c(N2CCCCCC2)nc2ccccn2c1=O)C(=O)NCc1ccco1 | -3 | 1 | -1 | 6 | 75* | 22
Oc1ccc(O)c(Cc2nc3ccccc3[nH]2)c1 | 5 | 2 | -12 | -1 | 53* | 24
CN(C)c1ccc(/C=C/c2nc3ccccc3c(=O)n2-c2ccc(C(=O)O)cc2)cc1 | x | -2 | u | -13 | x | x
COC(=O)CC(=O)CSc1nc2c(cc1C#N)CCC2 | 32 | 8 | 1 | 4 | 49 | x
COCC(=O)Nc1nc(-c2ccc(-c3ccccc3)cc2)cs1 | x | 0 | 0 | 5 | x | x
CC(=O)c1ccc(OC(=O)CCc2nc3ccccc3s2)cc1 | 37 | -1 | 1 | -3 | 59* | 42*
CCCCc1cc(=O)oc2cc(C)cc(O)c12 | -44 | 0 | -5 | 1 | x | x
Cc1ccccc1N1CCN(C(=S)c2ccc([N+](=O)[O-])cc2)CC1 | 27 | 0 | -2 | 26* | 35 | x
CCOC(=O)C1=CCN(S(=O)(=O)c2ccccc2C)C1c1cccc(F)c1 (configuration not stated) | x | 1 | x | x | x | x
CC(=O)OCC(=O)C1(O)CCC2C3CCC4=CC(=O)CCC4(C)C3(F)C(O)CC21C (configuration not stated) | x | 0 | x | x | x | x
CCOC(=O)c1c(NC(C)=O)sc2c1CCC(C=O)=C2Sc1ccccc1 | 32 | 0 | 1 | 1 | 53* | -19
COC(=O)c1ccc(C(=O)OC)c(N)c1 | 110* | x | -1 | x | 68* | 43*
